# From PubChem BioAssay
# Most compounds without a hit are left out; they make up all but 3.3% or so of the library.
# Myeloid diff MLP – compounds promoting myeloid differentiation; ER-HoxA9 myeloid progenitors, lysozyme-GFP differentiation, flow cytometry; calls only at 10 µM; 360,000 compounds, 1% hits; AID 624256;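 active = normalized GFP-positive differentiation at or above the plate's own cutoff, the solvent-only control mean plus 3 SD; inconclusive = no clear call, values can overlap the other calls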;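 note: cells exposed to compound for four days before flow analysis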
# ABCB6 inh MLPCN – human ABCB6 transporter inhibition; K562-ABCB6 porphyrin accumulation, flow cytometry, 1 h; active compounds read low; 360,000 compounds, 0.19% hits; Q9NP58; AID 602162; fluorescence ratio to DMSO, % at 10 µM;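 active = fluorescence ratio to DMSO below 75%, the collection mean minus 3 SD; inconclusive = too few cells collected in the well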;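 note: signal is porphyrin accumulated inside mitochondria; 100% equals median channel fluorescence of DMSO control wells; lower ratio means ABCB6 inhibition with less porphyrin fluorescence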
# Target sequence (Q9NP58 whole entry, looked up): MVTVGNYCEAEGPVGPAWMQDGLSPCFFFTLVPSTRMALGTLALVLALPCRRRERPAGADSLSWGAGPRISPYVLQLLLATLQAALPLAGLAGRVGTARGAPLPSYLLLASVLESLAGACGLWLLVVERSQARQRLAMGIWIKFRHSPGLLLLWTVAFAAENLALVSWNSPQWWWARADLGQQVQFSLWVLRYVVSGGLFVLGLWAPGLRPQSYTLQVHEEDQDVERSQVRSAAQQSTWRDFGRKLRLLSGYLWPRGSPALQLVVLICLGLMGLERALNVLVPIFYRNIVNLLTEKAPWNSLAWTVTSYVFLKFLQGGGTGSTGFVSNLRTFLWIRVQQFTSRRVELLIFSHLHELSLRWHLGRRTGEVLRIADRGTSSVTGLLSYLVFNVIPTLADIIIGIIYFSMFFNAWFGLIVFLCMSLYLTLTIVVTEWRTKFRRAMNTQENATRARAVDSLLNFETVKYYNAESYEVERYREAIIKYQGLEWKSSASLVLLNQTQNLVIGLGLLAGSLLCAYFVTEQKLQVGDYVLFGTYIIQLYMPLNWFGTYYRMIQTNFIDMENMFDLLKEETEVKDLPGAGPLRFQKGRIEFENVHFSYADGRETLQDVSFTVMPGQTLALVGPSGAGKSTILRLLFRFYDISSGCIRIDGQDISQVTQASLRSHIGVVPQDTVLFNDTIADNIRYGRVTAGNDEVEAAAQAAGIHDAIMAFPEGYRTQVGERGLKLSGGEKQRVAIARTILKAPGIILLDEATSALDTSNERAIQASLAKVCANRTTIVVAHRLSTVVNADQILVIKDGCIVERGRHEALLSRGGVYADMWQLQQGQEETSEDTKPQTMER
# CendR NRP1 mod – NRP-1/CendR interaction modulation | AID 602438 | inhibition, % at 25 µM | 360,000 compounds, 0.85% hits | FAM-RPARPAR peptide binding to NRP-1, fluorescence polarization | O14786;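 active = inhibition or corrected inhibition above about 18%, plus a signal ratio from 0.5 to 1.5, limit read from the data, passing the limit was not always enough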
# ATG4B inhibitor – blocks human ATG4B protease cleavage of LC3 substrate. inhibition, % at 8.33 µM. 340,000 compounds, 0.51% hits. AID 504462. Q9Y4P1. ATG4B cleavage of LC3-PLA2, NBD-HPC fluorescence, 1 h; in the data active = inhibition above about 40%
# Arr AP2 block – blocks beta-arrestin peptide binding to AP2 adaptin; 340,000 compounds, 0.31% hits; FITC-arrestin peptide / GST-AP2 beads, flow cytometry; AP2 beta2 appendage carries R879A mutation; inhibition, % at 10 µM;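 active = inhibition above a set limit, near 3 SD of compounds lacking own fluorescence, cut at about 54% in these data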;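 note: plate controls were DMSO wells for no effect and 5 µM unlabelled arrestin peptide for full effect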
#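 system = GST-tagged AP2 beta2-adaptin appendage (R879A) on 4 µm glutathione beads | reagent = FITC-labelled arrestin peptide probe, 50 nM final | schedule = compound with beads 12 min RT, then probe 1 h RT | signal = HyperCyt-sampled flow cytometry, FL1 channel, ex 488/em 535 nm | read-out = percent response from loss of bead-bound FITC fluorescence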
# Granule exo inh – blocks lytic granule exocytosis. 360,000 compounds, 0.66% hits. TALL-104 LAMP-1 surface exposure, flow cytometry; cells stimulated with thapsigargin and PMA. inhibition, % at 10 µM. AID 651702;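 active = inhibition above about 55%, limit read from the data; inconclusive = no clear call, values can overlap the other calls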
# ABCB6 blocker 1 – inhibitors of human ABC transporter ABCB6 | 700 tested, under 10 active | ratio response (% of DMSO), % at 10 µM | AID 602430 | K562-ABCB6 porphyrin accumulation, flow cytometry, 1 h; active compounds read low | shares compounds with ABCB6 inh MLPCN;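 active = repeat-averaged ratio response below 75% of DMSO, the collection mean minus 3 SD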;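 note: median porphyrin fluorescence at 575 nm with 488 nm excitation from mitochondria; lower ratio means less porphyrin signal so ABCB6 inhibition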
# K562 vector FC – activity in empty-vector K562 counter-screen for ABCB6 inhibitors; percent response (fluorescence), % at 100 µM; 25 tested, under 10 active; K562 empty-vector cells, flow cytometry fluorescence, 1 h; AID 624484; shares compounds with ABCB6 inh MLPCN;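 active = compounds whose half-maximal effective concentration is below 100 µM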
# * = called active by the depositor; i = inactive; ? = inconclusive; / = not tested or not shown.
SMILES,Myeloid diff MLP,ABCB6 inh MLPCN,CendR NRP1 mod,ATG4B inhibitor,Arr AP2 block,Granule exo inh,ABCB6 blocker 1,others
Cc1cccc(C)c1NC(=O)c1nc(S(=O)(=O)Cc2ccccc2)ncc1Cl,i,93.0,7.9,-3.7,-6.3,47.3,/,K562 vector FC=237.2
CCN(CC)c1ccc(C(=O)OCC(=O)N(C)Cc2ccccc2)cc1,i,65.0*,15.7,11.4,4.8,-0.3,100.0,
Cn1c(=O)c2c(ncn2CC(=O)NC(C)(C)C)n(C)c1=O,i,74.0*,-12.5,1.6,-6.6,-5.5,99.0,
O=C(O)/C=C/c1ccc(S(=O)(=O)N(CCO)CCO)cc1,i,95.0,-8.3,1.3,-11.3,-0.4,/,
O=C1CCCc2c1sc1nc3n(c(=O)c21)CCCCC3,i,92.0,12.0,-3.7,8.8,-0.5,/,
Cc1cc(C(=O)N2CCCC(N3CCN(c4cccc(C(F)(F)F)c4)CC3)C2)nn1C (centres undefined),i,98.0,5.3,7.7,-5.2,-14.1,/,
CCCCC[C@H](C)N1C[C@H](COCc2ccccc2)Oc2cc(N3CC[C@H](N(C)C)C3)ccc2S1(=O)=O,i,95.0,5.2,/,/,52.9,/,
COc1ccc(OC)c(NC(=O)c2nc(S(=O)(=O)Cc3ccccc3)ncc2Cl)c1,?,83.0,11.3,2.0,20.1,34.9,/,K562 vector FC=594.0
COc1ccc(C(=O)Nc2ccccc2C(=O)NCc2ccco2)cc1OC,i,91.0,-7.5,-8.6,23.0,-1.3,/,
Cc1cccc(CS(=O)(=O)c2ncc(Cl)c(C(=O)Nc3c(C)cccc3C)n2)c1,i,100.0,1.4,-15.9,36.7,54.7,94.0,
CCOc1ccc(CCN2C(=S)N([C@@H](Cc3ccc(O)cc3)CN3CCCC3CN3C(=S)NC[C@@H]3Cc3ccc(O)cc3)C[C@@H]2CC(C)C)cc1 (some centres undefined),i,87.0,9.9,/,-1.8,-3.5,/,
CCN(Cc1ccccc1)Cc1c(C)[nH]c2c(C)c(C)ccc2c1=O,i,55.0*,4.2,-2.6,-0.8,-2.2,99.0,
Cn1c(=O)c2c(nc(NCCOc3ccc(C(C)(C)C)cc3)n2C)n(C)c1=O,i,74.0*,4.1,2.3,1.1,2.4,102.0,
Nc1nc(SCc2c(F)cccc2Cl)[nH]c(=O)c1-c1ccccc1,i,50.0*,7.1,25.1,37.4,6.7,98.0,
COc1ccccc1OCc1nnc(SCC(=O)c2cc(Cl)ccc2OC)o1,i,68.0*,7.1,-13.2,3.8,4.8,98.0,
O=C(c1cc2ccccc2oc1=O)N(Cc1ccccc1)Cc1ccc2c(c1)OCO2,i,96.0,-0.9,-16.1,22.5,-0.5,/,
O=C(N/N=C/c1ccc(OC(=O)c2ccc([N+](=O)[O-])cc2)cc1)c1cccnc1,i,99.0,0.9,6.1,-4.7,1.3,/,
Cc1ccc(C)c(Oc2ccc(S(=O)(=O)N3CCN(C)CC3)cn2)c1,i,100.0,11.5,1.0,-8.1,-2.7,/,
CCCc1nnc(NC(=O)c2nc(S(=O)(=O)Cc3cccc(C)c3)ncc2Cl)s1,i,101.0,2.3,-4.5,3.5,27.5,/,K562 vector FC=250.0
O=c1/c(=C\c2cccnc2)sc2nc3ccccc3n12,i,102.0,-7.5,6.2,2.0,1.6,/,
Cc1ccc(N2C(=O)CS/C2=N\C(=S)Nc2ccccc2)cc1,i,103.0,-1.0,-7.9,16.3,-10.2,/,
CN(Cc1cnn(-c2ccc(F)cc2)c1)C(=O)[C@H]1O[C@@H](n2ccc(N)nc2=O)[C@H](O)[C@@H]1O,i,91.0,3.5,/,/,-1.6,/,
COc1ccc(NC(=O)CSc2nnc(-c3ccccn3)n2N)c(OC)c1,i,73.0*,7.7,-4.4,7.6,3.4,102.0,
CC(C)(C)OC(=O)N[C@@H](Cc1ccccc1)C(=O)N1CCC(C(=O)N[C@@H](Cc2c[nH]c3ccccc23)C(=O)O)CC1,i,96.0,7.2,-1.4,-5.4,-8.2,/,
CCOC(=O)CC1(c2ccccc2)CCOC(C)(C)C1 (centres undefined),i,101.0,5.5,-1.0,1.2,-2.6,/,
SMILES,Myeloid diff MLP,ABCB6 inh MLPCN,CendR NRP1 mod,ATG4B inhibitor,Arr AP2 block,Granule exo inh,ABCB6 blocker 1,others
Cn1c(SCC(=O)N2CCOCC2)nnc1-c1ccc(Cl)cc1Cl,i,73.0*,-12.1,-10.9,1.7,0.6,103.0,
CCCc1nc2ccc(NC(=O)c3cccs3)cc2c(=O)n1Cc1ccc(Cl)cc1,i,73.0*,15.1,-1.4,-5.2,-0.6,98.0,
COc1ccc(NC(=O)C2CCCN2C(=O)NC2CCCCC2)cc1 (centres undefined),i,96.0,6.5,-3.5,-1.0,1.1,/,
Cc1cc(C(=O)NC(C)C)on1,i,98.0,-1.4,11.5,6.8,0.5,/,
Cc1nc2c(C(=O)O)cnn2c(C)c1Cc1ccccc1F,i,92.0,-3.3,-1.2,-2.5,0.2,/,
O=C1C(C=Nc2ccccc2)=C(O)c2ccccc21,i,71.0*,15.3,-13.0,2.5,-1.6,97.0,
COCC1CCCN(C(=O)c2ccc(OC3CCN(Cc4ccccn4)CC3)cc2)C1 (centres undefined),i,12.0*,0.2,30.1,-20.6,0.7,95.0,
O=C(Nc1cccc2cccnc12)c1ccc2c(c1)OCCO2,i,43.0*,-1.9,-9.2,-0.7,3.5,97.0,
Cc1ccc(-n2nc3c(c2NC(=O)C2CCCC2)CS(=O)(=O)C3)cc1,i,10.0*,10.0,0.9,-1.6,-15.7,95.0,
CO/N=C\CC(=O)Nc1ccc(F)cc1,i,99.0,-5.0,-2.6,10.3,-3.4,/,
CCN(CC)S(=O)(=O)c1cccc(-c2nnc(SCC(=O)NCCC3=CCCCC3)n2N)c1,i,71.0*,-9.7,-13.6,-11.8,0.1,100.0,
OCCC1CN(Cc2ccc3c(c2)CCO3)CCN1C1CCCC1 (centres undefined),i,100.0,-8.6,-7.0,-33.7,-2.7,/,
Cc1nc2c(C(=O)N3CCCC3)cnn2c(C)c1Cc1c(F)cccc1Cl,i,95.0,-12.7,2.0,9.6,-0.2,97.0,
Cc1ccc(C)c(Cc2c(C)nc3c(C(=O)N4CCOCC4)cnn3c2C)c1,i,93.0,-17.8,6.1,4.3,2.4,101.0,
Cc1ccccc1Cc1c(C)nc2c(C(=O)NCc3ccco3)cnn2c1C,i,70.0*,-22.4,-5.4,22.4,13.4,99.0,
CCCC(=O)N1CCCC1(C)C(=O)Nc1cc(OC)c(OC)c(OC)c1 (centres undefined),i,97.0,1.1,/,/,2.5,/,
O=C(c1cnn2c(C(F)(F)F)cc(-c3ccc(Br)cc3)nc12)N1CCOCC1,i,104.0,-4.5,-3.0,-0.2,-0.8,/,
NC(N)=Nc1nc(CSCC/C(N)=N/S(N)(=O)=O)cs1,i,72.0*,-4.7,-0.8,-9.6,-4.1,97.0,
Cc1ccc(N2C(=O)C(CN3CCCC3)C2c2ccccc2)cc1 (centres undefined),i,73.0*,12.9,-7.6,3.2,-2.8,102.0,
CCCCn1c(N)c(N(CC(C)C)C(=O)C2CC(=O)N(c3ccc(CC)cc3)C2)c(=O)[nH]c1=O (centres undefined),i,102.0,-3.3,5.5,23.1,-1.1,/,
